Laboratory results reported in ChEMBL document CHEMBL6134766, “Design, synthesis, and evaluation of benzhydrylpiperazine-based novel dual COX-2/5-LOX inhibitors with anti-inflammatory and anti-cancer activity” (RSC Med Chem, 2025).
Calls of active or inactive are those of the source. The calls are words filed in the database; no cut-off is given here.

Tests used:
[1] = target: T1, Polyunsaturated fatty acid 5-lipoxygenase (Homo sapiens, UniProt P09917); test: Inhibition of 5-LOX (unknown origin) using arachidonic acid as substrate preincubated for 5 mins followed by substrate addition measured after 10 mins by spectrophotometry
T1 sequence (P09917 whole entry): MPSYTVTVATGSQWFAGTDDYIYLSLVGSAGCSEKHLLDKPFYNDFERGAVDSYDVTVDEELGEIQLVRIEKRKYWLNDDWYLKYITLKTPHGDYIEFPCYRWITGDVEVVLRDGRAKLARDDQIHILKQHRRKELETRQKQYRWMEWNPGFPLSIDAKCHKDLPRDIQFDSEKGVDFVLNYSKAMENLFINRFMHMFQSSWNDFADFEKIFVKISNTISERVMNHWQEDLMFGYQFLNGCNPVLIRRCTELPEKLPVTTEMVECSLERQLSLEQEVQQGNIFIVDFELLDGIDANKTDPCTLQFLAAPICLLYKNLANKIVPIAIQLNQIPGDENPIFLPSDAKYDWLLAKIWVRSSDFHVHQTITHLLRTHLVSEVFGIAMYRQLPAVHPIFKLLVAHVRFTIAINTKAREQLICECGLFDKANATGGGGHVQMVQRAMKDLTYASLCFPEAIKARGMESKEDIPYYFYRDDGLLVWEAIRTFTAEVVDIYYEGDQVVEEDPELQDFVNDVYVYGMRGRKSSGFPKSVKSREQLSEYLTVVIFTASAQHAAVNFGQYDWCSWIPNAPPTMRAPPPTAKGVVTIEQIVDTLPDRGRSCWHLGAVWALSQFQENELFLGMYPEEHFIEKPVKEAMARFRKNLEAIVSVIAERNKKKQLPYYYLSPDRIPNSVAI

[2] = Acute toxicity in female Wistar rat assessed as detrimental effects up to 500 mg/kg, po measured for 14 days; format: organism-based; conditions: in vivo, 336 h, time 14 day
Method in brief: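 Followed OECD 423 guideline in healthy female Wistar rats weighing 200–250 g. Animals were housed at 25 ± 2 °C and 45–60% RH on a 12 h light/dark cycle, with free access to water and food.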

Rattus norvegicus [3] = test: Anti-inflammatory activity in carrageenan-induced paw edema Wistar rat model assessed as swelling thickness of paw at 5 mg/kg, po measured after 1 hr by digital vernier caliper (reference value: 8.47 +/- 0.25 millimeter); format: functional
Rattus norvegicus [4] = test: Anti-inflammatory activity in carrageenan-induced paw edema Wistar rat model assessed as swelling thickness of paw at 10 mg/kg, po measured after 1 hr by digital vernier caliper (reference value: 8.47 +/- 0.25 millimeter); format: functional
Rattus norvegicus [5] = test: Anti-inflammatory activity in carrageenan-induced paw edema Wistar rat model assessed as swelling thickness of paw at 20 mg/kg, po measured after 1 hr by digital vernier caliper (reference value: 8.47 +/- 0.25 millimeter); format: functional
Rattus norvegicus [6] = test: Anti-inflammatory activity in carrageenan-induced paw edema Wistar rat model assessed as swelling thickness of paw at 10 mg/kg, po measured after 3 hrs by digital vernier caliper (reference value: 8.56 +/- 0.45 millimeter); format: functional
Rattus norvegicus [7] = test: Anti-inflammatory activity in carrageenan-induced paw edema Wistar rat model assessed as swelling thickness of paw at 20 mg/kg, po measured after 3 hrs by digital vernier caliper (reference value: 8.56 +/- 0.45 millimeter); format: functional
Rattus norvegicus [8] = test: Anti-inflammatory activity in carrageenan-induced paw edema Wistar rat model assessed as swelling thickness of paw at 5 mg/kg, po measured after 5 hrs by digital vernier caliper (reference value: 8.47 +/- 0.32 millimeter); format: functional
Rattus norvegicus [9] = test: Anti-inflammatory activity in arachidonic acid-induced paw edema Wistar rat model assessed as swelling thickness of paw at 5 mg/kg, po measured after 1 hr by digital vernier caliper (reference value: 6.51 +/- 0.37 millimeter); format: functional
Rattus norvegicus [10] = test: Anti-inflammatory activity in arachidonic acid-induced paw edema Wistar rat model assessed as protection against swelling thickness of paw at 5 mg/kg, po measured after 1 hr by digital vernier caliper (reference value: 0 %); format: functional
Rattus norvegicus [11] = test: Anti-inflammatory activity in arachidonic acid-induced paw edema Wistar rat model assessed as protection against swelling thickness of paw at 10 mg/kg, po measured after 1 hr by digital vernier caliper (reference value: 0 %); format: functional
[12] = Toxicity in fasting Wistar rat assessed as ulceration at 20 mg/kg, po via gavage treated for 3 days consecutively by H and E staining based analysis (reference value: 0 %); format: organism-based; conditions: in vivo, 72 h, time 3 day
Method in brief: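 Fasted rats, n = 6/group, gavaged once daily for 3 days in 0.3% Na CMC (vehicle control 0.3% CMC); killed under anaesthesia 6 h after day-3 dose; stomachs saline-washed, mucosa examined with hand lens; ulcer score, index and % ulceration by reported scoring; some stomachs formalin-fixed, H&E stained.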

Gastric mucosa = test: Antioxidant activity in gastric mucosal tissue in Wistar rat assessed as increase in SOD level at 20 mg/kg, po; format: functional, organism-based
Method in brief: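 Gastric tissue from fasted rats (dosed orally once daily for 3 days in 0.3% Na CMC) homogenized in cold PBS pH 7.4, centrifuged 1000 rpm, 10 min, 4 °C; protein by Bradford; SOD measured in supernatant per reported procedure.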

[13] = Toxicity in Wistar rat assessed as change in serum AST level at 20 mg/kg, po; format: organism-based; conditions: in vivo
Method in brief: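 Rats dosed orally in 0.3% Na CMC; retro-orbital blood clotted at room temperature, serum separated at 2000 rpm, 20 min, 4 °C; ALT, AST, creatinine and urea by commercial kits; n = 6 per group, mean ± SD; Tukey test after repeated-measures one-way ANOVA.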

Rattus norvegicus [14] = test: Cardio-protective activity in ISO-treated Wistar rat assessed as decrease in serum CK-MB level at 20 mg/kg, po; format: functional, organism-based
Method in brief: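 Rats (n = 6/group) given ISO 100 mg kg−1 s.c., then oral test compound in 0.3% CMC; vehicle controls. Retro-orbital blood, serum separated at 4000 rpm, 4 °C, 10 min; LDH and CK-MB by commercial kits; mean ± SD.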

Rattus norvegicus [15] = test: Cardio-protective activity in ISO-treated Wistar rat assessed as decrease in serum cTn-I level at 20 mg/kg, po by ELISA; format: functional, organism-based
Method in brief: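 ISO 100 mg kg−1 s.c. rat model, oral treatment after ISO, n = 6 per group; serum from retro-orbital blood (4000 rpm, 4 °C, 10 min); cTn-I by commercial kit; mean ± SD.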

For `Clc1ccc(-c2nnc(CN3CCN(C(c4ccccc4)c4ccc(Cl)cc4)CC3)o2)cc1` (configuration not stated), the IC50 [1] was 7.87 µM, the Activity [2] was “Non-toxic” and the Activity (Rattus norvegicus [3]) was 6.18 mm. The Activity (Rattus norvegicus [4]) was 5.15 mm, the Activity (Rattus norvegicus [5]) was 5.12 mm and the Activity (Rattus norvegicus [6]) was 3.47 mm. The Activity (Rattus norvegicus [7]) was 3.41 mm, the Activity (Rattus norvegicus [8]) was 3.98 mm and the Activity (Rattus norvegicus [9]) was 2.86 mm. For the same molecule, the Activity (Rattus norvegicus [10]) was 56.12%, the Activity (Rattus norvegicus [11]) was 69.22% and the Activity [12] was 1.25%. The Activity (Gastric mucosa) was “Active”, the Activity [13] was “Non-toxic” and the Activity (Rattus norvegicus [14]) was “Active”. The Activity (Rattus norvegicus [15]) was “Active”.

With `O=[N+]([O-])c1ccc(-c2nnc(CN3CCN(C(c4ccccc4)c4ccc(Cl)cc4)CC3)o2)cc1` (configuration not stated) the IC50 [1] was 9.16 µM, the Activity [2] was “Non-toxic” and the Activity (Rattus norvegicus [3]) was 5.74 mm. The Activity (Rattus norvegicus [4]) was 5.32 mm, the Activity (Rattus norvegicus [5]) was 5.16 mm and the Activity (Rattus norvegicus [6]) was 4.41 mm. The Activity (Rattus norvegicus [7]) was 4.54 mm, the Activity (Rattus norvegicus [8]) was 4.22 mm and the Activity (Rattus norvegicus [9]) was 2.92 mm. The Activity (Rattus norvegicus [10]) was 55.22%, the Activity (Rattus norvegicus [11]) was 62.33% and the Activity [12] was 4.86%. For the same molecule, the Activity (Gastric mucosa) was “Active”, the Activity [13] was “Non-toxic” and the Activity (Rattus norvegicus [14]) was “Active”. The Activity (Rattus norvegicus [15]) was “Active”.
